Measured values as given in ChEMBL document CHEMBL4138126, “Synthesis, antiproliferative, anti-tubulin activity, and docking study of new 1,2,4-triazoles as potential combretastatin analogues” (Eur J Med Chem, 2017).

How the values were obtained:
Assay type in all cases: functional
MOLT-4 = test: Growth inhibition of human MOLT4 cells assessed as cell growth at 10 uM after 48 hrs by sulforhodamine B assay; settings: MOLT-4, 48 h, read-out: Activity
In short: (§1)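 NCI 60-cell-line panel screen (nine cancer types). Compounds added at single concentration 10^-5 M, cultures incubated 48 h; growth inhibition percentages reported.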

HCT-15 = test: Growth inhibition of human HCT15 cells assessed as cell growth at 10 uM after 48 hrs by sulforhodamine B assay; settings: HCT-15, 48 h, read-out: Activity; in short: as §1
NCI-H522 = test: Growth inhibition of human NCI-H522 cells assessed as cell growth at 10 uM after 48 hrs by sulforhodamine B assay; settings: NCI-H522, 48 h, read-out: Activity; in short: as §1
MDA-MB-435 = test: Growth inhibition of human MDA-MB-435 cells assessed as cell growth at 10 uM after 48 hrs by sulforhodamine B assay; settings: MDA-MB-435, 48 h, read-out: Activity; in short: as §1
HL-60(TB) = test: Growth inhibition of human HL-60(TB) cells assessed as cell growth at 10 uM after 48 hrs by sulforhodamine B assay; settings: HL-60, 48 h, read-out: Activity
In short: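 Screened by the NCI in its 60-cell-line panel covering nine cancer types, including leukemia. Compounds were added at a single concentration, and the cultures were incubated for 48 h. Results are reported as percent growth inhibition.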

SR = test: Growth inhibition of human SR cells assessed as cell growth at 10 uM after 48 hrs by sulforhodamine B assay; settings: read-out: Activity
In short: (§2)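 NCI 60-cell-line panel from nine tumour types (leukaemia, lung, colon, CNS, melanoma, ovarian, renal, prostate, breast). Each compound was added at one single concentration, and cultures were incubated for 48 h. Results are reported as percent growth inhibition.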

COLO 205 = test: Growth inhibition of human COLO205 cells assessed as cell growth at 10 uM after 48 hrs by sulforhodamine B assay; settings: COLO 205, 48 h, read-out: Activity; in short: as §1
UACC-257 = test: Growth inhibition of human UACC257 cells assessed as cell growth at 10 uM after 48 hrs by sulforhodamine B assay; settings: UACC-257, 48 h, read-out: Activity; in short: as §2
HOP-62 = test: Growth inhibition of human HOP62 cells assessed as cell growth at 10 uM after 48 hrs by sulforhodamine B assay; settings: HOP-62, 48 h, read-out: Activity; in short: as §1
Hs-578T = test: Growth inhibition of human Hs 578T cells assessed as cell growth at 10 uM after 48 hrs by sulforhodamine B assay; settings: read-out: Activity; in short: as §1
MDA-MB-231 = test: Growth inhibition of human MDA-MB-231 cells assessed as cell growth at 10 uM after 48 hrs by sulforhodamine B assay; settings: MDA-MB-231, 48 h, read-out: Activity; in short: as §1
MDA-MB-468 = test: Growth inhibition of human MDA-MB-468 cells assessed as cell growth at 10 uM after 48 hrs by sulforhodamine B assay; settings: MDA-MB-468, 48 h, read-out: Activity; in short: as §1
NCI-H226 = test: Growth inhibition of human NCI-H226 cells assessed as cell growth at 10 uM after 48 hrs by sulforhodamine B assay; settings: NCI-H226, 48 h, read-out: Activity; in short: as §1
SF-295 = test: Growth inhibition of human SF295 cells assessed as cell growth at 10 uM after 48 hrs by sulforhodamine B assay; settings: SF-295, 48 h, read-out: Activity; in short: as §1
CAKI-1 = test: Growth inhibition of human CAKI-1 cells assessed as cell growth at 10 uM after 48 hrs by sulforhodamine B assay; settings: CAKI-1, 48 h, read-out: Activity; in short: as §1
IGROV-1 = test: Growth inhibition of human IGROV1 cells assessed as cell growth at 10 uM after 48 hrs by sulforhodamine B assay; settings: IGROV-1, 48 h, read-out: Activity; in short: as §1
OVCAR-5 = test: Growth inhibition of human OVCAR5 cells assessed as cell growth at 10 uM after 48 hrs by sulforhodamine B assay; settings: OVCAR-5, 48 h, read-out: Activity; in short: as §1
KM12 = test: Growth inhibition of human KM12 cells assessed as cell growth at 10 uM after 48 hrs by sulforhodamine B assay; settings: KM12, 48 h, read-out: Activity; in short: as §1
SK-OV-3 = test: Growth inhibition of human SKOV3 cells assessed as cell growth at 10 uM after 48 hrs by sulforhodamine B assay; settings: SK-OV-3, 48 h, read-out: Activity; in short: as §1
U-251 = test: Growth inhibition of human U251 cells assessed as cell growth at 10 uM after 48 hrs by sulforhodamine B assay; settings: U-251, 48 h, read-out: Activity; in short: as §2
786-0 = test: Growth inhibition of human 786-0 cells assessed as cell growth at 10 uM after 48 hrs by sulforhodamine B assay; settings: 786-0, 48 h, read-out: Activity; in short: as §1
OVCAR-8 = test: Growth inhibition of human OVCAR8 cells assessed as cell growth at 10 uM after 48 hrs by sulforhodamine B assay; settings: OVCAR-8, 48 h, read-out: Activity; in short: as §1
EKVX = test: Growth inhibition of human EKVX cells assessed as cell growth at 10 uM after 48 hrs by sulforhodamine B assay; settings: read-out: Activity; in short: as §1
SK-MEL-5 = test: Growth inhibition of human SK-MEL-5 cells assessed as cell growth at 10 uM after 48 hrs by sulforhodamine B assay; settings: SK-MEL-5, 48 h, read-out: Activity; in short: as §1
K562 = test: Growth inhibition of human K562 cells assessed as cell growth at 10 uM after 48 hrs by sulforhodamine B assay; settings: K562, 48 h, read-out: Activity; in short: as §1
HCC 2998 = test: Growth inhibition of human HCC2998 cells assessed as cell growth at 10 uM after 48 hrs by sulforhodamine B assay; settings: HCC 2998, 48 h, read-out: Activity; in short: as §1
SN12C = test: Growth inhibition of human SN12C cells assessed as cell growth at 10 uM after 48 hrs by sulforhodamine B assay; settings: read-out: Activity; in short: as §2
UACC-62 = test: Growth inhibition of human UACC62 cells assessed as cell growth at 10 uM after 48 hrs by sulforhodamine B assay; settings: UACC-62, 48 h, read-out: Activity; in short: as §2
SK-MEL-28 = test: Growth inhibition of human SK-MEL-28 cells assessed as cell growth at 10 uM after 48 hrs by sulforhodamine B assay; settings: SK-MEL-28, 48 h, read-out: Activity; in short: as §1

Structure (SMILES)	growth at 10 µM (HCT-15)	growth at 10 µM (NCI-H522)	growth at 10 µM (MDA-MB-435)	growth at 10 µM (HL-60(TB))	growth at 10 µM (SR)	growth at 10 µM (COLO 205)	growth at 10 µM (HOP-62)	growth at 10 µM (Hs-578T)	growth at 10 µM (MDA-MB-231)	growth at 10 µM (MDA-MB-468)	growth at 10 µM (NCI-H226)	growth at 10 µM (SF-295)	growth at 10 µM (IGROV-1)	growth at 10 µM (OVCAR-5)	growth at 10 µM (KM12)	growth at 10 µM (SK-OV-3)	growth at 10 µM (U-251)	growth at 10 µM (786-0)	growth at 10 µM (OVCAR-8)	growth at 10 µM (EKVX)	further results
CCOc1ccc(-n2nc(C(=O)Nc3cc(OC)c(OC)c(OC)c3)nc2-c2cc(OC)c(OC)c(OC)c2)cc1	82.1%	65.9%	79.6%	98.2%	40.7%	80.3%	95.7%	65.6%	50.5%	82%	78.1%	95.9%	90.8%	102%	81.8%	99.7%	85.1%	77.1%	74%	96.1%	growth at 10 µM (MOLT-4): 67.5%; growth at 10 µM (UACC-257): 93.1%; growth at 10 µM (CAKI-1): 77.4%
CCOc1ccc(-n2nc(C(=O)Nc3ccc(F)c(F)c3F)nc2-c2cc(OC)c(OC)c(OC)c2)cc1	64.3%	71.5%	90%	81.5%	86.5%	90%	86.5%	80.7%	73.6%	90.2%	91.2%	93%	95.6%	81.5%	96%	85%	98.2%	79.6%	93.4%	78.5%	growth at 10 µM (SK-MEL-5): 87%; growth at 10 µM (UACC-257): 101%; growth at 10 µM (K562): 90.7%; growth at 10 µM (HCC 2998): 94.6%; growth at 10 µM (SN12C): 86.5%; growth at 10 µM (UACC-62): 89.7%; growth at 10 µM (CAKI-1): 60.5%; growth at 10 µM (SK-MEL-28): 86.7%
COc1cccc(-n2nc(C(=O)NCc3ccccc3OC)nc2-c2cc(OC)c(OC)c(OC)c2)c1	96.8%	60.5%	90.8%	103%	93.8%	101%	85.9%	99.9%	93%	99.9%	96.8%	95.1%	88.5%	113%	95.6%	96.7%	97.1%	94%	103%	91.1%	growth at 10 µM (MOLT-4): 103%; growth at 10 µM (SK-MEL-5): 107%; growth at 10 µM (K562): 122%; growth at 10 µM (HCC 2998): 92.1%; growth at 10 µM (SN12C): 94.8%; growth at 10 µM (UACC-62): 97.4%; growth at 10 µM (SK-MEL-28): 115%
CCOc1ccc(-n2nc(C(=O)Nc3ccc(OC)c(O)c3)nc2-c2cc(OC)c(OC)c(OC)c2)cc1	97.2%	70.3%	95%	94.3%	68.5%	109%	99.3%	86.8%	65.8%	101%	96.5%	108%	95.2%	102%	92.8%	112%	93.2%	94.5%	78.7%	95.7%	growth at 10 µM (MOLT-4): 74.9%; growth at 10 µM (UACC-257): 90.8%; growth at 10 µM (CAKI-1): 86.1%
CCOc1ccc(-n2nc(C(=O)Nc3ccc(F)c(F)c3)nc2-c2cc(OC)c(OC)c(OC)c2)cc1	63.8%	61.1%	70.3%	89%	64%	63.7%	89.1%	48.1%	63.1%	98.6%	69.1%	60.5%	81.3%	101%	56.7%	85.2%	70.3%	85%	42.2%	76.5%	growth at 10 µM (MOLT-4): 50%; growth at 10 µM (UACC-257): 89.4%; growth at 10 µM (CAKI-1): 68.5%
COc1cccc(-n2nc(C(=O)NCc3ccccc3C)nc2-c2cc(OC)c(OC)c(OC)c2)c1	74.3%	60.8%	85.8%	89%	65.8%	84.3%	71%	77.6%	73.5%	90.1%	87.9%	76.1%	72%	111%	82%	87.7%	85%	76%	87.3%	73.3%	growth at 10 µM (MOLT-4): 80%; growth at 10 µM (SK-MEL-5): 86.8%; growth at 10 µM (K562): 90.8%; growth at 10 µM (HCC 2998): 96%; growth at 10 µM (SN12C): 91.7%; growth at 10 µM (UACC-62): 72.5%; growth at 10 µM (SK-MEL-28): 107%
CCOc1ccc(-n2nc(C(=O)NCc3cccc(OC)c3)nc2-c2cc(OC)c(OC)c(OC)c2)cc1	90%	58.7%	92.5%	91%	72.5%	91.8%	72.4%	93.3%	76.3%	87.7%	89.4%	90.3%	80.4%	120%	96.4%	85.8%	94.2%	90.2%	94.3%	89.1%	growth at 10 µM (MOLT-4): 69.9%; growth at 10 µM (SK-MEL-5): 92.2%; growth at 10 µM (K562): 88.5%; growth at 10 µM (HCC 2998): 102%; growth at 10 µM (SN12C): 96.5%; growth at 10 µM (UACC-62): 82.9%; growth at 10 µM (SK-MEL-28): 109%
CCOc1ccc(-n2nc(C(=O)Nc3cc(F)cc(F)c3)nc2-c2cc(OC)c(OC)c(OC)c2)cc1	77.9%	61.6%	91%	96.1%	61.8%	89.9%	95%	75.5%	64.3%	77%	77.2%	84.6%	85.1%	98.8%	85.9%	93%	82%	82.1%	84.6%	85.8%	growth at 10 µM (MOLT-4): 63.9%; growth at 10 µM (UACC-257): 90.4%; growth at 10 µM (CAKI-1): 68.8%
